Assay results: ChEMBL document CHEMBL1123747, “N-methyl derivatives of the 5-HT2 agonist 1-(4-bromo-2,5-dimethoxyphenyl)-2-aminopropane” (J Med Chem, 1987)

Experiments:
[1] = organism: Rattus norvegicus; assay: The number of responses made on the (R)(-)-DOB appropriate level, generation studies was calculated at dose 0.10 mg / kg; format: functional; conditions: dose 0.1 mg / kg
Procedure, shortened: (§1)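 Male Sprague-Dawley rats (n = 6) were trained on a two-lever operant task for sweetened-milk reward to discriminate 0.2 mg/kg (R)-(-)-DOB-HCl ip from 1.0 mL/kg 0.9% saline, with a VI 15-s schedule and 15-min sessions. Test doses were given ip 15 min before a 2.5-min extinction session, in random order, to groups of 3-6 rats. Read-out was % drug-lever responses; fewer than five total responses counted as disrupted.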

[2] = organism: Rattus norvegicus; assay: 1 The compound was tested for effective dose ( ED 50) against stimulus generation with rats trained to discriminate (R) (-)-DOB from saline.; format: functional
Procedure, shortened: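 Male Sprague-Dawley rats (n = 6) on a two-lever operant task for sweetened milk, VI 15-s schedule. Trained to discriminate 0.2 mg/kg ip training drug from 1.0 mL/kg 0.9% saline, 15 min pre-session. Test doses were given ip in random order to groups of 3–6, with 15-min pretreatment and a 2.5-min extinction session. ED50 was calculated from dose-response data.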

[3] = organism: Rattus norvegicus; assay: The number of animals responding per number of animals receiving the drug(4/4)in the stimulus-generation studies was calculated at dose 0.10 mg / kg; format: functional; conditions: dose 0.1 mg / kg; procedure, shortened: as §1
[4] = organism: Rattus norvegicus; assay: The mean responses per minute during the 2.5 min extinction session in the stimulus-generation studies was calculated at dose 0.05 mg / kg; format: functional
Procedure, shortened: (§2)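 Rats were trained on a two-lever drug-versus-saline discrimination (0.2 mg/kg ip training dose, VI 15-s, food reward). Challenge doses were given ip 15 min before a 2.5-min extinction test, in random order, to groups of 3–6 rats, with at least three training sessions between tests. Response rate is responses per minute over the extinction session.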

[5] = organism: Rattus norvegicus; assay: The mean responses per minute during the 2.5 min extinction session in the stimulus-generation studies was calculated at dose 0.10 mg / kg; format: functional; conditions: dose 0.1 mg / kg; procedure, shortened: as §2
[6] = organism: Rattus norvegicus; assay: The number of responses made on the (R)(-)-DOB appropriate level, generation studies was calculated at dose 0.01 mg / kg; format: functional; procedure, shortened: as §1
[7] = organism: Rattus norvegicus; assay: The number of animals responding per number of animals receiving the drug(5/5) in the stimulus-generation studies was calculated at dose 0.03 mg / kg; format: functional; procedure, shortened: as §1
[8] = organism: Rattus norvegicus; assay: The number of responses made on the (R)(-)-DOB appropriate level, generation studies was calculated at dose 0.05 mg / kg; format: functional; procedure, shortened: as §1
[9] = organism: Rattus norvegicus; assay: The number of animals responding per number of animals receiving the drug (5/5)in the stimulus-generation studies was calculated at dose 0.05 mg / kg; format: functional
Procedure, shortened: (§3)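 Male Sprague-Dawley rats were trained to discriminate 0.2 mg/kg ip training drug from saline (two levers, VI 15-s, milk reward). Test doses were given ip 15 min pre-session in random order to groups of 3–6. In the 2.5-min extinction session, rats making fewer than five total responses were counted as disrupted. N is animals responding over animals dosed.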

[10] = organism: Rattus norvegicus; assay: The number of responses made on the (R)(-)-DOB appropriate level, generation studies was calculated at dose 0.20 mg / kg; format: functional; conditions: dose 0.2 mg / kg; procedure, shortened: as §1
[11] = organism: Rattus norvegicus; assay: The number of animals responding per number of animals receiving the drug (4/4)in the stimulus-generation studies was calculated at dose 0.20 mg / kg; format: functional; conditions: dose 0.2 mg / kg; procedure, shortened: as §3
[12] = organism: Rattus norvegicus; assay: The number of responses made on the (R)(-)-DOB appropriate level, generation studies was calculated at dose 0.03 mg / kg; format: functional; procedure, shortened: as §1
[13] = organism: Rattus norvegicus; assay: The number of animals responding per number of animals receiving the drug(4/4) in the stimulus-generation studies was calculated at dose 0.01 mg / kg; format: functional; procedure, shortened: as §3
[14] = organism: Rattus norvegicus; assay: The mean responses per minute during the 2.5 min extinction session in the stimulus-generation studies was calculated at dose 0.01 mg / kg; format: functional; procedure, shortened: as §2
[15] = organism: Rattus norvegicus; assay: The mean responses per minute during the 2.5 min extinction session in the stimulus-generation studies was calculated at dose 0.03 mg / kg; format: functional; procedure, shortened: as §2
[16] = organism: Rattus norvegicus; assay: The mean responses per minute during the 2.5 min extinction session in the stimulus-generation studies was calculated at dose 0.20 mg / kg; format: functional; conditions: dose 0.2 mg / kg; procedure, shortened: as §2
[17] = organism: Rattus norvegicus; assay: The number of responses made on the (R)(-)-DOB appropriate level, generation studies was calculated at dose 2.0 mg / kg; format: functional; procedure, shortened: as §1
[18] = organism: Rattus norvegicus; assay: The number of responses made on the (R)(-)-DOB appropriate level, generation studies was calculated at dose 0.7 mg / kg; format: functional; procedure, shortened: as §1
[19] = molecular target: T1, Serotonin 2 (5-HT2) receptor (Rattus norvegicus, UniProt P30994+P08909+P14842); assay: Affinity towards [3H]- ketanserin-labeled 5-hydroxytryptamine 2 receptor sites in rat cortical homogenates
Procedure, shortened: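 Label was 0.4 nM [3H]ketanserin, with 11 competitor concentrations run in triplicate and nonspecific binding defined by 1 μM cinanserin. Bound ligand was filtered onto glass fibre and counted by scintillation. IC50 came from nonlinear regression; Ki = IC50/(1+[D]/KD).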

[20] = organism: Rattus norvegicus; assay: The number of animals responding per number of animals receiving the drug (4/4)in the stimulus-generation studies, was calculated at dose 0.7 mg / kg; format: functional; procedure, shortened: as §3
[21] = organism: Rattus norvegicus; assay: The mean responses per minute during the 2.5 min extinction session in the stimulus-generation studies was calculated at dose 0.7 mg / kg; format: functional; procedure, shortened: as §2
[22] = organism: Rattus norvegicus; assay: The mean responses per minute during the 2.5 min extinction session in the stimulus-generation studies was calculated at dose 2.0 mg / kg; format: functional; procedure, shortened: as §2
[23] = organism: Rattus norvegicus; assay: The number of animals responding per number of animals receiving the drug (3/3)in the stimulus-generation studies, was calculated at dose 1.2 mg / kg; format: functional; procedure, shortened: as §3
[24] = molecular target: T1, Serotonin 2 (5-HT2) receptor; assay: Affinity towards [3H]- DOB -labeled 5-hydroxytryptamine 2 receptor sites in rat cortical homogenates
[25] = organism: Rattus norvegicus; assay: The number of animals responding per number of animals receiving the drug(3/4) in the stimulus-generation studies, was calculated at dose 2.2 mg / kg; format: functional; procedure, shortened: as §3
[26] = organism: Rattus norvegicus; assay: The mean responses per minute during the 2.5 min extinction session in the stimulus-generation studies was calculated at dose 2.2 mg / kg; format: functional; procedure, shortened: as §2
[27] = organism: Rattus norvegicus; assay: The mean responses per minute during the 2.5 min extinction session in the stimulus-generation studies was calculated at dose 1.2 mg / kg; format: functional; procedure, shortened: as §2
[28] = organism: Rattus norvegicus; assay: The number of animals responding per number of animals receiving the drug (4/4)in the stimulus-generation studies, was calculated at dose 2.0 mg / kg; format: functional; procedure, shortened: as §3
[29] = organism: Rattus norvegicus; assay: The number of responses made on the (R)(-)-DOB appropriate level, generation studies was calculated at dose 1.2 mg / kg; format: functional; procedure, shortened: as §1
[30] = organism: Rattus norvegicus; assay: The number of responses made on the (R)(-)-DOB appropriate level, generation studies was calculated at dose 2.2 mg / kg; format: functional; procedure, shortened: as §1

In the case of `COc1cc(C[C@@H](C)N)c(OC)cc1Br`, the Responding [1] is reported as 64%, the ED50 [2] is reported as 0.05 mg/kg and the “No. of animals responding/animals receiving drug” value [3] is reported as 4. For the same molecule, the Response rate [4] was 12, the Response rate [5] was 10.8 and the Responding [6] was 5%. For the same molecule, the “No. of animals responding/animals receiving drug” value [7] was 5, the Responding [8] was 58% and the “No. of animals responding/animals receiving drug” value [9] was 5. The Responding [10] was 98%, the “No. of animals responding/animals receiving drug” value [11] was 4 and the Responding [12] was 21%. The “No. of animals responding/animals receiving drug” value [13] was 4, the Response rate [14] was 12.5 and the Response rate [15] was 11.8. The Response rate [16] was 12.3.
`COc1cc(CC(C)[N+](C)(C)C)c(OC)cc1Br.[I-]` (stereo not given) showed a Responding [17] of 38%, a Responding [18] of 3% and a Ki [19] greater than 25 µM. The “No. of animals responding/animals receiving drug” value [20] was 4, the Response rate [21] was 16.2 and the Response rate [22] was 7.3. For the same molecule, the “No. of animals responding/animals receiving drug” value [23] was 3, the Ki [24] was 8.25 µM and the “No. of animals responding/animals receiving drug” value [25] was 3. The Response rate [26] was 3.7, the Response rate [27] was 11.9 and the “No. of animals responding/animals receiving drug” value [28] was 4. The Responding [29] was 9% and the Responding [30] was 3%.
